Screening data (PubChem)
V-ATPase pHluor = regulators of yeast V-ATPase proton pumping, primary screen, pHLuorin cytosolic pH fluorescence. S. cerevisiae. response, % at 10 µM. 0.37% of 350,000 active; in the data active = response mostly above about 7.3%, no sharp cut-off; inactive = mostly below about 5.4%; also: actives read high
AI-2 QS mod = Vibrio harveyi AI-2 quorum sensing modulators, primary screen, JMH597 strain, luminescence/OD600 ratio; Vibrio harveyi JMH597 AI-2 luminescence/OD600 ratio, 9 h; stronger effect = lower value; strain lacks LuxN and CqsS sensors; 0 = neutral-control median; AID 2094, 2009; activity change, % at 7.5 µM; 0.4% of 300,000 active; in the data active = activity change below about -75%, passing the limit was not always enough; inconclusive = no clear call, values can overlap the other calls;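 also: luminescence divided by OD600 gain over 9 h not by final OD600 alone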
CR mimetic SO = reduction of superoxide in aged yeast, primary screen, HTS; S. cerevisiae aged cells, superoxide DHE fluorescence; stronger effect = lower value; superoxide response (% of plate mean), % at 10 µM; 0.18% of 330,000 active;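 active = superoxide response under a set limit, about three screen SD below normal, cut at about 65% in these data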;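 also: yeast aged for seven days with compound at 30 °C before DHE staining; 100% = average MFI of all compound-treated wells on the plate with controls excluded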
CendR NRP1 mod = modulators of CendR peptide binding to NRP-1, primary screen, biochemical, fluorescence polarization, uHTS; Neuropilin-1 (Homo sapiens), O14786; FAM-RPARPAR peptide binding to NRP-1; inhibition, % at 25 µM; 0.85% of 360,000 active; AID 602438, 2012;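 active = inhibition or corrected inhibition above about 18%, plus a signal ratio from 0.5 to 1.5, limit read from the data, passing the limit was not always enough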
T cruzi inh = inhibitors of intracellular T. cruzi growth, primary screen, luminescence, NIH3T3 host cells; T. cruzi beta-gal in NIH3T3, 90 h; inhibition, % (test concentration not listed); 1.4% of 300,000 active; AID 1885, 2009;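 active = mean inhibition across valid replicates above about 55%, limit read from the data; inconclusive = mean below that limit but half or more replicates reach it; inactive = mean below it, under half of replicates reach it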;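 also: signal also drops with host cell toxicity which is not excluded here; 0% = plate median of DMSO wells and 100% = zero luminescence signal; higher percent means less beta-gal luminescence so fewer parasites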
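Read-out: Parasite load inhibition, % | Test system: Mouse NIH/3T3 fibroblasts infected with β-gal-expressing T. cruzi Tulahuen C4 | Amount: 5,000 cells/well | Medium: DMEM, 2% fetal bovine serum | Signal: GalScreen β-gal luminescence, detergent lysis, 60 min | Timing: 3 h attach, ≥90 h co-culture | Also added: Tulahuen C4 trypomastigotes, 5000/well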
HIF act = HIF pathway transcriptional activators, primary screen, cell-based, U2OS HRE-luciferase, luminescence; U2OS HRE-luciferase reporter; normalized: DMSO 0%, desferrioxamine 100%; activation, % at 7.5 µM (by protocol); 0.32% of 300,000 active; AID 1910, 2009;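 active = mean activation of at least 10% of the iron chelator positive control signal, with at least half of replicates also reaching 10%; inconclusive = mean and replicate majority disagree about reaching 10%; inactive = mean and most replicates under 10%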
* = called active by the depositor; ? = inconclusive; / = no result given. A selection: hits, their analogues and other compounds. The true share with any hit is near 3%.

SMILES	V-ATPase pHluor	AI-2 QS mod	CR mimetic SO	CendR NRP1 mod	T cruzi inh	HIF act
CC(CN1CCOCC1)OC(=O)CCc1ccccc1 (centres undefined)	3.3	2.4	110.1	3.9	0.0	0.0
CC(=O)c1cnc2c(-c3ccc(Cl)cc3)cnn2c1C	-8.0	/	104.7	-3.8	/	/
COC(=O)Cc1c(C)c2ccc(OC(=O)c3ccccc3)cc2oc1=O	20.2*	32.8	107.0	-5.5	-31.5	0.5
CCOC(=O)[C@@H]1[C@H]2COc3cc(OC)ccc3[C@@H]2N2C(=O)N(c3ccc(C(F)(F)F)cc3)C(=O)[C@]12C	-0.8	29.3	94.7	7.3	-10.2	-2.7
COc1ccc(-c2c[n+]3c(n2-c2ccccc2)CCCCC3)cc1	-1.1	14.9	162.1	11.9	?	-0.1
Cc1ccc(-n2c(-c3nn(C)c(C)c3Cl)n[nH]c2=S)cc1	-1.9	16.9	100.0	20.3*	-2.6	-0.6
CC(NC(=O)CSc1nc2c(c(C(F)(F)F)n1)CCc1ccccc1-2)c1ccccc1 (centres undefined)	-2.9	6.8	112.5	28.4*	48.6	-0.3
O=C(N/N=C/c1cc([N+](=O)[O-])ccc1O)C(O)(c1ccccc1)c1ccccc1	-2.3	53.2	97.8	-2.4	3.7	-18.8
COc1cc(/C=N/S(=O)(=O)CCc2ccccc2)cc(OC)c1O	1.5	31.5	92.7	38.9*	-9.2	-0.2
COc1ccc(NC(=O)CN(C)C(=O)/C=C/c2cn(-c3ccccc3)nc2-c2ccc(C)cc2)cc1	-1.1	-3.8	79.5	-5.3	71.7*	-12.9
O=C(O)c1cc(NS(=O)(=O)c2ccc3ccccc3c2)ccc1O	-0.4	21.1	93.4	-3.2	-17.1	0.2
CCn1nc(C(=O)OCC(=O)NC(C)C)c2ccccc2c1=O	-1.4	9.8	133.0	-1.7	-3.6	37.8*
COc1ccc(-n2cc(-c3ccc(C)cc3)[n+]3c2SCC3)cc1	-0.2	10.5	104.5	20.0	58.7*	-0.4
COc1ccc(C(c2nnnn2Cc2ccccc2)N2CCN(c3nc4ccccc4s3)CC2)cc1 (centres undefined)	-1.2	1.8	98.3	-3.2	64.0*	-0.9
CN(C)c1nc2ccccc2n(C)c1=O	5.7	32.3	99.6	13.2	-17.7	0.1
Cc1ccc(S(=O)(=O)Nc2ccc(Cl)cc2)cc1NC(=O)c1cc2c(s1)CCCC2	1.6	25.8	95.5	-3.3	74.9*	-0.1
CCCCNC(=O)c1onc(CSc2nc3ccccc3[nH]2)c1C(=O)NCCCC	-4.0	10.7	100.7	3.4	14.0	0.4
O=[N+]([O-])c1cccc(C2NCC(c3ccccc3Cl)c3c2[nH]c2ccccc32)c1 (centres undefined)	1.8	/	96.8	6.5	45.2	-0.9
Cc1ccc(Nc2cc(=O)oc3ccccc23)c(C)c1	-3.4	11.9	115.4	8.9	-6.0	2.3
Cn1nc(-c2ccc(N3CCCCC3)c(NC(=O)c3ccco3)c2)c2ccccc2c1=O	-2.8	9.2	109.7	-2.4	66.0*	-0.9
CCCCn1c(=O)[nH]c(=O)c2c1nc(-c1ccc3ccccc3c1)n2CC	1.4	26.4	83.2	-1.1	25.5	-0.5
c1ccc(C2CSc3ccccc3N2)cc1 (centres undefined)	-1.4	-2.2	85.3	-1.2	14.3	-7.0
CC(C)CC1C(=O)N(Cc2cn(CC3CCCCC3)nn2)CCS(=O)(=O)N1Cc1ccc(-c2ccncc2)cc1 (centres undefined)	0.3	/	/	-2.9	/	/
CC(=O)NC(c1ccc(Cl)cc1)c1ccc2cccnc2c1O (centres undefined)	-2.4	/	/	0.3	/	/
Cc1ccc(-c2csc3ncnc(N4CCN(S(=O)(=O)c5ccc(C#N)cc5)CC4)c23)cc1	-1.3	/	/	-7.3	/	/
SMILES	V-ATPase pHluor	AI-2 QS mod	CR mimetic SO	CendR NRP1 mod	T cruzi inh	HIF act
CCN1C(=O)[C@H]2[C@@H](c3ccc(-c4cccc(Cl)c4)cc3)N[C@@](Cc3ccccc3)(C(=O)OC)[C@H]2C1=O	3.7	36.4	98.9	-9.7	55.3*	-0.8
CC1CCc2c(sc(NC(=O)Cn3nc(C(F)(F)F)c4c3CCCCC4)c2C#N)C1 (centres undefined)	-0.5	22.7	98.8	-13.7	-28.1	-0.3
CC(=O)c1c(C)nn(C(C)CC(=O)O)c1C (centres undefined)	1.3	19.5	104.9	-13.3	-4.8	0.2
Cc1ccc(-n2nc(C)c(=O)c(-c3ccccc3)c2NC(=O)C(C)C)cc1	-51.8	11.5	100.0	0.4	-1.4	-0.3
CCOc1ccc(NC(=O)CCSc2nc3c(c(CC)c2C#N)C(=O)CC(C)(C)C3)cc1	-3.0	6.9	91.4	4.1	55.0*	0.0
COc1cc(SC)ccc1C(=O)NCCc1c[nH]c2ccccc12	11.1	5.9	124.0	9.3	30.8	2.2
C/C(Cn1cnc([N+](=O)[O-])n1)=N\NC(=O)c1ccc(F)cc1	0.8	27.8	111.3	14.1	47.8	0.7
CC1(c2cc([N+](=O)[O-])cc([N+](=O)[O-])c2)CC(C)(C)N(C(=O)c2ccccc2)c2ccccc21 (centres undefined)	6.2	21.4	101.4	10.2	67.0*	-0.9
CCOc1ccc(CN2CCN(Cc3c(C)nn(CC)c3C)CC2CCO)cc1 (centres undefined)	-1.1	-2.8	109.0	13.6	9.2	0.2
O=S(=O)(Cc1ccc(Cl)cc1)Nc1ccc2c(c1)OCO2	-3.1	15.2	111.9	-10.5	34.0	1.4
O=C(O)c1ccc(NC2=C/C(=N/S(=O)(=O)c3ccccc3)c3ccccc3C2=O)cc1	-6.8	/	/	36.6*	/	/
Cn1cc(C(=O)N/N=C/c2cc(Br)cs2)c2ccccc21	/	18.2	87.7	/	1.9	3.3
COc1cc(C(=O)OCCCOC(=O)c2cc(OC)c(OC)c(OC)c2)cc(OC)c1OC	-0.3	4.0	101.2	22.2*	6.4	0.0
CC(C)(C)OC(=O)N1CCN(C(=O)c2[nH]cnc2C(=O)N[C@@H](Cc2ccccc2)C(=O)OCc2ccccc2)CC1	1.9	25.6	87.4	5.3	-11.4	-0.1
COc1cc(C(=O)NC(C)Cc2ccccn2)ccc1OC1CCN(C(C)=O)CC1 (centres undefined)	2.8	12.9	/	19.8*	-9.7	-0.1
C[C@@H](C(=O)Nc1ccc(SC(F)F)cc1)N1C(=O)C2CCCCC2C1=O (some centres undefined)	0.3	/	106.8	21.6*	/	/
CCc1ccc2[nH]c(=O)c(CN(Cc3ccccc3)C(=O)Nc3ccccc3OC)cc2c1	-2.5	20.1	104.8	13.0	66.1*	0.3
CCCCCCSc1ccc([C@H]2N[C@@](Cc3ccccc3)(C(=O)OC)[C@H]3C(=O)N(C)C(=O)[C@@H]23)cc1OC	-0.2	14.4	97.1	27.8*	4.6	1.1
CCOCCCn1c(=N)c(C(=O)NCc2ccc3c(c2)OCO3)cc2c(=O)n3cccc(C)c3nc21	1.1	27.3	88.1	-2.3	58.1*	-0.3
